In ChEMBL document CHEMBL1147132, “Structure-activity relationship studies of gonadotropin-releasing hormone antagonists containing S-aryl/alkyl norcysteines and their oxidized derivatives” (J Med Chem, 2007):
In brackets after ≈: the same amount, converted by molar mass. Starred links: 1 amine or outer side, 2 acyl side, 3 side chain; linkers in the order of their positions; H or OH if unused. Non-standard residues stand in square brackets, D forms with d. Residues, ends and D or L forms follow the SMILES beside them. Phe(4-NH(5-NH2triazol-3-yl)) = Nc1nc(Nc2ccc(C[C@H](N)C(=O)O)cc2)n[nH]1; X1 = Nc1nc(Nc2ccc(C[C@@H](N[*:1])C(=O)[*:2])cc2)n[nH]1; dPhe(4-Cl) = N[C@H](Cc1ccc(Cl)cc1)C(=O)O; d2Nal = N[C@H](Cc1ccc2ccccc2c1)C(=O)O; Lys(iPr) = CC(C)NCCCC[C@H](N)C(=O)O; d3Pal = N[C@H](Cc1cccnc1)C(=O)O

What was measured:
[1] = molecular target: T1, Gonadotropin-releasing hormone receptor (Rattus norvegicus, UniProt P30969); test: Antagonist activity at rat GnRHR expressed in HEK293 cells assessed as inhibition of GnRH-induced luciferase response by reporter gene assay; type: functional, cell-based
T1 sequence (P30969 whole entry): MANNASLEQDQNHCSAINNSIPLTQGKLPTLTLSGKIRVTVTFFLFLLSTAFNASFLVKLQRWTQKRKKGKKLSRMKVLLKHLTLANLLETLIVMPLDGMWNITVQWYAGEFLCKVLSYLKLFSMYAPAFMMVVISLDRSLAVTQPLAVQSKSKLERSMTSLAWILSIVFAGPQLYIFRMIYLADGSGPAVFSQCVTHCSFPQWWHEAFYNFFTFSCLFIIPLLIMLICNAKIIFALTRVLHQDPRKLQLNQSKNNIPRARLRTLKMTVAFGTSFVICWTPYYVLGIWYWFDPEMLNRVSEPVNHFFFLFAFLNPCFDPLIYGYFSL
Method in brief: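 Rat GnRHR stably expressed in HEK293 cells, transiently transfected with an NFAT-responsive luciferase reporter, plated after 16 h and assayed next day. Compound in 1% DMSO was given 10 min before 1 nM GnRH (final), ≥5 h at 37 °C, then luminescence. Duplicates at 11 half-log concentrations. IC50 by four-parameter logistic fit, geometric mean of ≥2 experiments.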

[2] = molecular target: T2, Gonadotropin-releasing hormone receptor (Homo sapiens) (UniProt P30968); test: Antagonist activity at human GnRHR expressed in COS7 cells assessed as inhibition of GnRH-stimulated inositol phosphate production after 2 hrs; type: functional, cell-based; conditions: COS-7, filed as antagonist
T2 sequence (whole entry): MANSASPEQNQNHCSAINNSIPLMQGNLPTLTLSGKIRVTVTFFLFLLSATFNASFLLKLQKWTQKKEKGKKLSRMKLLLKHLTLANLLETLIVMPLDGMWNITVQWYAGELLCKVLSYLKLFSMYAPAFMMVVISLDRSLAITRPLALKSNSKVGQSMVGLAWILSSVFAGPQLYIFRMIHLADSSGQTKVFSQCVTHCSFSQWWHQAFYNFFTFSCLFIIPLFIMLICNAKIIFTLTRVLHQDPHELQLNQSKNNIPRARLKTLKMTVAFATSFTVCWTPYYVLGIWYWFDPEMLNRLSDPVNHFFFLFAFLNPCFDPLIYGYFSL
Method in brief: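 COS-7 cells transiently transfected with WT hGnRH-R cDNA, labelled 18 h at 37 °C with 4 μCi/mL [3H]myo-inositol in inositol-free DMEM. Cells were washed in medium with 5 mM LiCl, then co-incubated 2 h at 37 °C with 10−8 M GnRH plus analogue at 10−8 to 10−5 M. IP was measured by Dowex anion-exchange and scintillation counting. Triplicate, repeated three or more times.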

[3] = molecular target: T3, Gonadotropin-releasing hormone receptor (Homo sapiens, UniProt P30968); test: Antagonist activity at human GnRHR expressed in HEK293 cells assessed as inhibition of GnRH-induced luciferase response by reporter gene assay; type: functional, cell-based
T3 sequence (P30968 whole entry): T2 sequence (whole entry)
Method in brief: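 HEK293 cells stably expressing cloned human GnRHR and an LH alpha-subunit-promoter luciferase reporter, plated overnight. Compound in 1% DMSO was added 10 min before GnRH (1 nM final), then ≥5 h at 37 °C, 5% CO2, then luminescence. 11 half-log concentrations in duplicate. IC50 from four-parameter logistic fit, reported as geometric mean of ≥2 experiments.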

[4] = Ratio of IC50 for rat GnRHR to IC50 for human GnRHR in HEK293 cells; type: functional
Rattus norvegicus [5] = test: Inhibition of plasma testosterone levels in Sprague-Dawley rat at 19.6 uM, sc by enzyme-linked immunosorbent assay; type: functional
Method in brief: (§1)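 Intact adult male Sprague-Dawley rats (275–310 g, 3 per group) received subcutaneous mini-pumps for seven days. Solutions were in 1:3 DMSO/water: 19.6 μM (~0.66 nM/day/kg), or 9.8 μM (~0.33 nM/day/kg). Sham-operated controls. Plasma was sampled on days 3–7 and testosterone measured by ELISA. Values are means of days 4–7.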

[6] = Solubility in 5% mannitol; type: physicochemical
Rattus norvegicus [7] = test: Inhibition of plasma testosterone levels in Sprague-Dawley rat at 9.8 uM, sc by enzyme-linked immunosorbent assay; type: functional; method in brief: as §1

| Compound | IC50 [1] | Activity [2] | IC50 [3] | solubility [6] | Ratio IC50 [4] | Plasma testosterone level (Rattus norvegicus [5]) | Activity (Rattus norvegicus [7]) |
| --- | --- | --- | --- | --- | --- | --- | --- |
| CC(=O)Nc1ccc(C[C@H](NC(=O)[C@H](CO)NC(=O)[C@@H](Cc2cccnc2)NC(=O)[C@@H](Cc2ccc(Cl)cc2)NC(=O)[C@H](NC(C)=O)Sc2ccc3ccccc3c2)C(=O)N[C@H](Cc2ccc(NC(C)=O)cc2)C(=O)N[C@@H](CC(C)C)C(=O)N[C@@H](CCCCNC(C)C)C(=O)N2CCC[C@H]2C(=O)N[C@H](C)C(N)=O)cc1 | 4.4 nM (antagonist) | Antagonist | 0.73 nM (antagonist) | 50 mg/mL (≈ 32.2 mM) | 6.03 | 1.03 ng/mL |  |
| CS[C@H](NC(=O)[C@@H](Cc1cccnc1)NC(=O)[C@@H](Cc1ccc(Cl)cc1)NC(=O)[C@@H](Cc1ccc2ccccc2c1)NC(C)=O)C(=O)N[C@@H](Cc1ccc(NC(C)=O)cc1)C(=O)N[C@H](Cc1ccc(NC(C)=O)cc1)C(=O)N[C@@H](CC(C)C)C(=O)N[C@@H](CCCCNC(C)C)C(=O)N1CCC[C@H]1C(=O)N[C@H](C)C(N)=O | 2.4 nM (antagonist) | Antagonist | 1.2 nM (antagonist) | 50 mg/mL (≈ 32.3 mM) | 2 | 1.99 ng/mL |  |
| CC(=O)Nc1ccc(C[C@H](NC(=O)[C@H](CO)NC(=O)[C@@H](CCC(N)=O)NC(=O)[C@@H](Cc2ccc(Cl)cc2)NC(=O)[C@@H](Cc2ccc3ccccc3c2)NC(C)=O)C(=O)N[C@H](Cc2ccc(NC(C)=O)cc2)C(=O)N[C@@H](C(=O)N[C@@H](CCCCNC(C)C)C(=O)N2CCC[C@H]2C(=O)N[C@H](C)C(N)=O)[S+]([O-])C(C)C)cc1 (some centres not stated) |  |  | 85 nM (antagonist) | 50 mg/mL (≈ 32.3 mM) |  |  |  |
| CC(=O)Nc1ccc(C[C@H](NC(=O)[C@H](CO)NC(=O)[C@@H](Cc2cccnc2)NC(=O)[C@@H](Cc2ccc(Cl)cc2)NC(=O)[C@@H](Cc2ccc3ccccc3c2)NC(C)=O)C(=O)N[C@H](Cc2ccc(NC(C)=O)cc2)C(=O)N[C@H](SC(C)C)C(=O)N[C@@H](CCCCNC(C)C)C(=O)N2CCC[C@H]2C(=O)N[C@H](C)C(N)=O)cc1 |  | Antagonist | 0.81 nM (antagonist) | 50 mg/mL (≈ 32.2 mM) |  |  |  |
| CC(=O)Nc1ccc(C[C@H](NC(=O)[C@H](CO)NC(=O)[C@@H](Cc2cccnc2)NC(=O)[C@@H](Cc2ccc(Cl)cc2)NC(=O)[C@@H](Cc2ccc3ccccc3c2)NC(C)=O)C(=O)N[C@H](Cc2ccc(NC(C)=O)cc2)C(=O)N[C@@H](SC(C)C)C(=O)N[C@@H](CCCCNC(C)C)C(=O)N2CCC[C@H]2C(=O)N[C@H](C)C(N)=O)cc1 | 2.5 nM (antagonist) | Antagonist | 0.31 nM (antagonist) | 50 mg/mL (≈ 32.2 mM) | 8.07 | 1.59 ng/mL |  |
| CC(=O)N[C@H](Cc1ccc2ccccc2c1)C(=O)N[C@H](Cc1ccc(Cl)cc1)C(=O)N[C@H](Cc1cccnc1)C(=O)N[C@@H](CO)C(=O)N[C@@H](Cc1ccc(Nc2n[nH]c(N)n2)cc1)C(=O)N[C@H](Cc1ccc(Nc2n[nH]c(N)n2)cc1)C(=O)N[C@@H](CC(C)C)C(=O)N[C@@H](CCCCNC(C)C)C(=O)N1CCC[C@H]1C(=O)N[C@H](C)C(N)=O.CC(=O)O [PRAZARELIX ACETATE] (Ac-[d2Nal][dPhe(4-Cl)][d3Pal]S[Phe(4-NH(5-NH2triazol-3-yl))][X1]L[Lys(iPr)]P[dA]-NH2) | 1.4 nM (antagonist) |  | 1.36 nM (antagonist) | 50 mg/mL | 1.03 | 0.32 ng/mL | 1.39 ng/mL |
| CS[C@@H](NC(=O)[C@@H](Cc1cccnc1)NC(=O)[C@@H](Cc1ccc(Cl)cc1)NC(=O)[C@@H](Cc1ccc2ccccc2c1)NC(C)=O)C(=O)N[C@@H](Cc1ccc(NC(C)=O)cc1)C(=O)N[C@H](Cc1ccc(NC(C)=O)cc1)C(=O)N[C@@H](CC(C)C)C(=O)N[C@@H](CCCCNC(C)C)C(=O)N1CCC[C@H]1C(=O)N[C@H](C)C(N)=O |  | Antagonist | 25 nM (antagonist) | 50 mg/mL (≈ 32.3 mM) |  |  |  |
| CC(=O)Nc1ccc(C[C@H](NC(=O)[C@H](CO)NC(=O)[C@@H](Cc2cccnc2)NC(=O)[C@@H](Cc2ccc(Cl)cc2)NC(=O)[C@@H](Cc2ccc3ccccc3c2)NC(C)=O)C(=O)N[C@H](Cc2ccc(NC(C)=O)cc2)C(=O)N[C@H](C(=O)N[C@@H](CCCCNC(C)C)C(=O)N2CCC[C@H]2C(=O)N[C@H](C)C(N)=O)[S+]([O-])C(C)C)cc1 (some centres not stated) | 3.2 nM (antagonist) |  | 1.2 nM (antagonist) | 50 mg/mL (≈ 31.9 mM) | 2.67 | 3.22 ng/mL |  |

Continued, in another order:

| IC50 [1] | Activity [2] | IC50 [3] | solubility [6] | Compound | Ratio IC50 [4] | Plasma testosterone level (Rattus norvegicus [5]) | Activity (Rattus norvegicus [7]) |
| --- | --- | --- | --- | --- | --- | --- | --- |
| 1.7 nM (antagonist) | Antagonist | 0.6 nM (antagonist) | 50 mg/mL (≈ 31.9 mM) | CS[C@@H](NC(=O)[C@@H]1CCCN1C(=O)[C@H](CCCCNC(C)C)NC(=O)[C@H](CC(C)C)NC(=O)[C@@H](Cc1ccc(NC(C)=O)cc1)NC(=O)[C@H](Cc1ccc(NC(C)=O)cc1)NC(=O)[C@H](CO)NC(=O)[C@@H](Cc1cccnc1)NC(=O)[C@@H](Cc1ccc(Cl)cc1)NC(=O)[C@@H](Cc1ccc2ccccc2c1)NC(C)=O)C(N)=O | 2.83 | 1.97 ng/mL |  |
| 1.7 nM (antagonist) | Antagonist | 0.8 nM (antagonist) | 50 mg/mL (≈ 31.9 mM) | CS[C@H](NC(=O)[C@@H]1CCCN1C(=O)[C@H](CCCCNC(C)C)NC(=O)[C@H](CC(C)C)NC(=O)[C@@H](Cc1ccc(NC(C)=O)cc1)NC(=O)[C@H](Cc1ccc(NC(C)=O)cc1)NC(=O)[C@H](CO)NC(=O)[C@@H](Cc1cccnc1)NC(=O)[C@@H](Cc1ccc(Cl)cc1)NC(=O)[C@@H](Cc1ccc2ccccc2c1)NC(C)=O)C(N)=O | 2.13 | 2.21 ng/mL |  |
| 1.5 nM (antagonist) | Antagonist | 0.52 nM (antagonist) | 50 mg/mL (≈ 32.6 mM) | CC(=O)Nc1ccc(C[C@H](NC(=O)[C@H](CO)NC(=O)[C@@H](Cc2cccnc2)NC(=O)[C@@H](Cc2ccc(Cl)cc2)NC(=O)[C@@H](Cc2ccc3ccccc3c2)NC(C)=O)C(=O)N[C@H](Cc2ccc(NC(C)=O)cc2)C(=O)N[C@@H](CC(C)C)C(=O)N[C@@H](CCCCNC(C)C)C(=O)N2CCC[C@H]2C(=O)N[C@H](C)C(N)=O)cc1 [ACYLINE] | 2.89 | 0.69 ng/mL |  |
|  |  | 0.83 nM (antagonist) | 50 mg/mL (≈ 31.6 mM) | CC(=O)Nc1ccc(C[C@H](NC(=O)[C@H](CO)NC(=O)[C@@H](Cc2cccnc2)NC(=O)[C@@H](Cc2ccc(Cl)cc2)NC(=O)[C@@H](Cc2ccc3ccccc3c2)NC(C)=O)C(=O)N[C@H](Cc2ccc(NC(C)=O)cc2)C(=O)N[C@@H](CC(C)C)C(=O)N[C@@H](CCCCNC(C)C)C(=O)N2CCC[C@H]2C(=O)N[C@@H](C(N)=O)[S+](C)[O-])cc1 (some centres not stated) |  |  |  |
